These results are taken from ChEMBL document CHEMBL1150420, “A peptoid antagonist of VEGF receptor 2 recognizes a 'hotspot' in the extracellular domain distinct from the hormone-binding site” (Bioorg Med Chem, 2008).

Active and inactive are the calls of the source. The rule behind the calls is not given here. Numbered stars: 1 amine (or outer) side, 2 acyl side, 3 side chain; on linkers, the order of the positions; unused ones are H or OH. Bridge positions count the residues as written; N and C are the ends. Square brackets hold non-standard residues; d marks the D form. Peptide text beside a SMILES is read from it. I, II: the chains in the order shown. ξ: configuration not given here. Gly(N(CH2)2(3-indolyl)) = O=C(O)CNCCc1c[nH]c2ccccc12; Gly(N-piperonyl) = O=C(O)CNCc1ccc2c(c1)OCO2; X1 = CC(c1ccccc1)N(CC(=O)[*:2])[*:1]; NFurfurylGly = O=C(O)CNCc1ccco1; NAllylGly = C=CCNCC(=O)O; Nleu = CC(C)CNCC(=O)O; Nlys = NCCCCNCC(=O)O; ξK = NCCCCC(N)C(=O)O; Ahx = NCCCCCC(=O)O; Nme = COCCNCC(=O)O; βAla = NCCC(=O)O

The target in experiment [1] is Vascular endothelial growth factor receptor 1 (Homo sapiens) (UniProt P17948). The experiment in a line: Binding affinity to human recombinant VEGFR1 extracellular domain by ELISA like binding assay. Summed up: (§1)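 Plates coated overnight at 4 °C with recombinant human VEGFR ECD at 1 µg/mL in carbonate buffer pH 9.5, then washed and blocked. Serial dilutions of FITC-labelled peptoid in blocking buffer or TBST were added for 1 h at room temperature. After five PBS washes, retained fluorescence was read at 520 nm. KD was taken from the titration.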
Chain of Vascular endothelial growth factor receptor 1 (Homo sapiens) (P17948 whole entry, the tested form may be a part): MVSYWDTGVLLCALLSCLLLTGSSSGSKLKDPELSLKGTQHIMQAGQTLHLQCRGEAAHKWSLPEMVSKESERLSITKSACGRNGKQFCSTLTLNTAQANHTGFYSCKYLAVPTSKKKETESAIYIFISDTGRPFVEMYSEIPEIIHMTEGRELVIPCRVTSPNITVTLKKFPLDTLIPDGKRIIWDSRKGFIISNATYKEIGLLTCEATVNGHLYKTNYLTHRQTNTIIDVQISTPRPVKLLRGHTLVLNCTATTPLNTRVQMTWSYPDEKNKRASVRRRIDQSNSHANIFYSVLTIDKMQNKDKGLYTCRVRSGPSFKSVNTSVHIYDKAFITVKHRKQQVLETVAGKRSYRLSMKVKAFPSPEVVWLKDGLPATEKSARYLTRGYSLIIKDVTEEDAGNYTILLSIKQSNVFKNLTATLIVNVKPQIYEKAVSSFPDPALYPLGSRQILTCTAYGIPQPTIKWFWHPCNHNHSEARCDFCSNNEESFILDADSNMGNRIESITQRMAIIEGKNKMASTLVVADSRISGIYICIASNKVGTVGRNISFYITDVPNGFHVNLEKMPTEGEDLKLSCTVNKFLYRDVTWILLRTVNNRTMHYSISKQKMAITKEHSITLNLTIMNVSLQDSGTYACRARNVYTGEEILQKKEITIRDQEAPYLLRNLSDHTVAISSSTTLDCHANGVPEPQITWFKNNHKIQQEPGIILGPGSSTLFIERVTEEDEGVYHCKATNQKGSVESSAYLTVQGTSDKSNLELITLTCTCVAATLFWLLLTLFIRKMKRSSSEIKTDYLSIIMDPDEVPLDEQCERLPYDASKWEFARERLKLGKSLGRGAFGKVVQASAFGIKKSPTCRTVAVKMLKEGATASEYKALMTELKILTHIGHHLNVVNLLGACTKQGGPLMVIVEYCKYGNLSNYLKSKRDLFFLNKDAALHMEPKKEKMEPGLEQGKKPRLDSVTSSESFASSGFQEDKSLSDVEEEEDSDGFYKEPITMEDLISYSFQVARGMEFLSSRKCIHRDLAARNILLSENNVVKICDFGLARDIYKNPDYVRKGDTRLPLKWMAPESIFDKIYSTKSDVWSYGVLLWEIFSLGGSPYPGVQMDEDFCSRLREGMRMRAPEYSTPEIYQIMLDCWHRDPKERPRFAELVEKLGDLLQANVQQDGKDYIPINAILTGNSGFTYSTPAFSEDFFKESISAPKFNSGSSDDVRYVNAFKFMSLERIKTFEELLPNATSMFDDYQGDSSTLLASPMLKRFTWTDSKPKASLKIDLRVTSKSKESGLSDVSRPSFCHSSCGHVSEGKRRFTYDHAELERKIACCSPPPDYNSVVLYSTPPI

The target in experiment [2] is T1, Vascular endothelial growth factor receptor 2 (Homo sapiens, UniProt P35968). Kind of experiment: Binding affinity to human recombinant VEGFR2 extracellular domain by ELISA like binding assay. The method, boiled down: as §1
T1 sequence (P35968 whole entry, the tested form may be a part): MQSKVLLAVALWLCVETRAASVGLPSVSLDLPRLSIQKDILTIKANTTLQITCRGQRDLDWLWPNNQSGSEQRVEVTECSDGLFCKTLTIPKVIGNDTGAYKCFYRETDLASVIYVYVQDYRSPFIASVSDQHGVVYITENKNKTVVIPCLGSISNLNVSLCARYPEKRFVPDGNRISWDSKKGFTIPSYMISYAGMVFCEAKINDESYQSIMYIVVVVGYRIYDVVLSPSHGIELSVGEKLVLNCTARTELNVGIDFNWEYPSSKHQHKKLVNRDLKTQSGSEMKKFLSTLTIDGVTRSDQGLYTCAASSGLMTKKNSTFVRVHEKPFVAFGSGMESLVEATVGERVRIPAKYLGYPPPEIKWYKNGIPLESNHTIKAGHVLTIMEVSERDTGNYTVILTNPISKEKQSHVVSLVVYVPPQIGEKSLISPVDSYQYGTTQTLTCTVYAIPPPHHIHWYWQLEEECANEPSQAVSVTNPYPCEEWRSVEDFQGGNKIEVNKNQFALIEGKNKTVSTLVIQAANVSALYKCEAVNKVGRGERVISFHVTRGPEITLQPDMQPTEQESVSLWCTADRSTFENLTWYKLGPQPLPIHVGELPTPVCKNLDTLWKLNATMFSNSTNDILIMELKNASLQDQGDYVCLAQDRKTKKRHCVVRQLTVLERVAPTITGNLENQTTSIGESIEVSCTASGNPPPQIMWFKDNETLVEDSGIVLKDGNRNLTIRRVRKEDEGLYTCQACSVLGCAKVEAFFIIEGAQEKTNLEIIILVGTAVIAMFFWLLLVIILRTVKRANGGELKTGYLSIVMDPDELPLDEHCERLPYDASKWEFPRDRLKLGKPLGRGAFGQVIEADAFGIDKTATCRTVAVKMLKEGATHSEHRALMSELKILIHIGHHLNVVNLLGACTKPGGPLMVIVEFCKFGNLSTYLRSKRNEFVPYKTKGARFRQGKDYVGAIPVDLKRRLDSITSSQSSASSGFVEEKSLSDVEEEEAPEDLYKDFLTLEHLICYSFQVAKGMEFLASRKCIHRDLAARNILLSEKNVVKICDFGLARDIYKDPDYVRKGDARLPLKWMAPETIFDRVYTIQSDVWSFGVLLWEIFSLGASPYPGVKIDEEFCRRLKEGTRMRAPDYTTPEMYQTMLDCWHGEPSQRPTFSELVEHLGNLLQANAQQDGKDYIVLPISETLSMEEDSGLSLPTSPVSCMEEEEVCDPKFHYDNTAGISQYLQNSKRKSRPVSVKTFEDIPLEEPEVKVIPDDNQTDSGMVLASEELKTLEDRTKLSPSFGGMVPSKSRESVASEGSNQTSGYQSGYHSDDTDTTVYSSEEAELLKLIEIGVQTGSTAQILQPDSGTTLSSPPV
A general note: ELISA stands for enzyme-linked immunosorbent assay.

Experiment [3] has as its target Vascular endothelial growth factor receptor 1 (Homo sapiens) (UniProt P17948). Kind of experiment: Binding affinity to human recombinant VEGFR1(1-3) N terminal domain by ELISA like binding assay. The method, boiled down: as §1
Experiment [4] deals with T1, Vascular endothelial growth factor receptor 2. The experiment in a line: Displacement of GU40C-FITC form human recombinant VEGFR2 extracellular domain by ELISA like binding assay.
Experiment [5] shares this target. Kind of experiment: Displacement of fluorescein-labeled GU40C4 from human recombinant VEGFR2 extracellular domain by ELISA like binding assay.

The Kd is the concentration at which binding is half-saturated. With `CC(C)CN(CC(=O)N(CCCCN)CC(=O)N(CCCCN)CC(N)=O)C(=O)CN(CCCCN)C(=O)CN(CC(C)C)C(=O)CN(CCCCN)C(=O)CN(Cc1ccco1)C(=O)CN(CCCCN)C(=O)CNCCc1c[nH]c2ccccc12` (H-[Gly(N(CH2)2(3-indolyl))][Nlys][NFurfurylGly][Nlys][Nleu][Nlys][Nleu][Nlys][Nlys]-NH2), the outcome in experiment [1], in experiment [3] and in experiment [4] was Active. The Kd in experiment [2] came to 1 µM.
In the case of `CC(C)CN(CC(=O)N(CCCCN)CC(=O)N(CCCCN)CC(N)=O)C(=O)CN(CCCCN)C(=O)CN(Cc1ccc2c(c1)OCO2)C(=O)CN(CCCCN)C(=O)CN(CC(C)C)C(=O)CN(Cc1ccc2c(c1)OCO2)C(=O)CNCCCCN` (H-[Nlys][Gly(N-piperonyl)][Nleu][Nlys][Gly(N-piperonyl)][Nlys][Nleu][Nlys][Nlys]-NH2), the result in experiment [1], in experiment [2], in experiment [3] and in experiment [4] was Active.
Turning to `CC(C)CN(CC(=O)N(CCCCN)CC(=O)N(CC(=O)N(CC(=O)N(CCCCN)CC(=O)N(CC(=O)N(CCCCN)CC(=O)N(CCCCN)CC(N)=O)CC(C)C)Cc1ccc2c(c1)OCO2)C(C)c1ccccc1)C(=O)CNCCCCN` (configuration not stated) (H-[Nlys][Nleu][Nlys][X1][Gly(N-piperonyl)][Nlys][Nleu][Nlys][Nlys]-NH2), the result in experiment [1], in experiment [3] and in experiment [4] was Active. Besides, the Kd in experiment [2] was found to be 1 µM.
With `C=CCN(CC(=O)N(CC(=O)N(CCCCN)CC(=O)N(CCCCN)CC(N)=O)CC(C)C)C(=O)CN(CC(C)C)C(=O)CN(Cc1ccc2c(c1)OCO2)C(=O)CN(CCc1c[nH]c2ccccc12)C(=O)CN(CCCCN)C(=O)CNCCCCN` (H-[Nlys][Nlys][Gly(N(CH2)2(3-indolyl))][Gly(N-piperonyl)][Nleu][NAllylGly][Nleu][Nlys][Nlys]-NH2), the outcome in experiment [1], in experiment [2], in experiment [3] and in experiment [4] was Active.
Take `C=CCN(CC(=O)N(CCc1c[nH]c2ccccc12)CC(=O)N(CCCCN)CC(=O)N(CC(=O)N(CCCCN)CC(=O)N(CCCCN)CC(N)=O)CC(C)C)C(=O)CN(CC(C)C)C(=O)CN(CCOC)C(=O)CNCCCCN` (H-[Nlys][Nme][Nleu][NAllylGly][Gly(N(CH2)2(3-indolyl))][Nlys][Nleu][Nlys][Nlys]-NH2): the outcome in experiment [1], in experiment [2], in experiment [3] and in experiment [4] was Active.
Take `CC(C)CN(CC(=O)N(CCCCN)CC(=O)N(CC(=O)N(CC(=O)N(CCCCN)CC(=O)N(CC(=O)N(CCCCN)CC(=O)N(CCCCN)CC(=O)NCCCCCC(=O)NCCC(=O)NC(CCCCNC(=O)CN(CCCCN)C(=O)CN(CCCCN)C(=O)CN(CC(C)C)C(=O)CN(CCCCN)C(=O)CN(Cc1ccc2c(c1)OCO2)C(=O)CN(C(=O)CN(CCCCN)C(=O)CN(CC(C)C)C(=O)CNCCCCN)C(C)c1ccccc1)C(N)=O)CC(C)C)Cc1ccc2c(c1)OCO2)C(C)c1ccccc1)C(=O)CNCCCCN` (configuration not stated) (I: H-[Nlys][Nleu][Nlys][X1][Gly(N-piperonyl)][Nlys][Nleu][Nlys][Nlys][Ahx][βAla][ξK]-NH2 / II: H-[Nlys][Nleu][Nlys][X1][Gly(N-piperonyl)][Nlys][Nleu][Nlys][Nlys]; amide I:12-II:C): the outcome in experiment [2] and in experiment [5] was Active.
